APJ agonist: APJ receptor agonism | AID 2520 | activation, % at 20 µM | 330,000 tested, 0.11% active | CHO-K1 APJ PathHunter beta-arrestin, luminescence; 0% DMSO wells, 100% apelin;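 active means activation more than six SD over the plate average, tested at 20 µM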;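 further: 0% = DMSO alone and 100% = apelin-13 at 10 nM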
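Assay system: CHO-K1 APJ beta-arrestin complementation cell line / Compound: single test compound dose, 20 µM final, 1% DMSO / Times: overnight seeding, 90 min compound at 25 °C, 1 h detection / Technique: beta-gal luminescence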
CXCR6 inh: blocks human CXCR6 beta-arrestin recruitment; AID 602244; CHO-K1 PathHunter CXCR6 beta-arrestin, luminescence; O00574; inhibition, % at 20 µM; 360,000 tested, 0.36% active; in the data active means inhibition above about 34%, passing the limit was not always enough;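 further: antagonist mode with CXCL16 agonist at 10 nM final; 0% = 10 nM CXCL16 with DMSO and 100% = unstimulated wells without agonist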
Target sequence (O00574 whole entry, looked up): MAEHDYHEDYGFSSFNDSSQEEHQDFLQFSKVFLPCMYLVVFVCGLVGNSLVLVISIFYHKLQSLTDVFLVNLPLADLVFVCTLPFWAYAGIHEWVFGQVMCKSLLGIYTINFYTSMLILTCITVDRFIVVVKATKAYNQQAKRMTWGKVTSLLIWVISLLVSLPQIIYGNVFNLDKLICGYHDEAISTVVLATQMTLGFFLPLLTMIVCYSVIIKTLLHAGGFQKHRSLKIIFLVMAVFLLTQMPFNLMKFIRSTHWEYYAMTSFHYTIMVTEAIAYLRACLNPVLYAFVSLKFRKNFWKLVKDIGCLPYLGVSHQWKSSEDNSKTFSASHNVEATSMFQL
EBI2 block: antagonists of human EBI2 receptor. EBI2 beta-arrestin recruitment, luminescence, 7a,25-OHC stimulated. inhibition, % at 5 µM. 360,000 tested, 0.81% active. P32249; in the data active means inhibition above about 38%;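 further: enzyme fragment complementation signal reports receptor beta-arrestin coupling in cells; 0% = agonist plus DMSO wells and 100% = wells without agonist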
Target sequence (P32249 whole entry, looked up, the tested form may be a part): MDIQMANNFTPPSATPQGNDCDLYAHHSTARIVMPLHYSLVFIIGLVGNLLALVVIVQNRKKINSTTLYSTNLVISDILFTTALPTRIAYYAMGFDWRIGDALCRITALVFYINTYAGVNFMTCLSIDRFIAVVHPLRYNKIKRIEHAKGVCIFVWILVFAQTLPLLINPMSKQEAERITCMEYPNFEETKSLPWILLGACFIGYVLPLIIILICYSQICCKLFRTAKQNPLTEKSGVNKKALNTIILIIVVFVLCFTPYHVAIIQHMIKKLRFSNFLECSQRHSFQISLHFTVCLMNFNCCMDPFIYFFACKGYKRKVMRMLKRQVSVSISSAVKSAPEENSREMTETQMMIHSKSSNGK
CCR6 antagonist: antagonists of human CCR6 receptor; P51684; AID 493098; 340,000 tested, 0.49% active; inhibition, % at 20 µM; CHO-K1 CCR6 PathHunter beta-arrestin, luminescence, CCL20-stimulated;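 active means compounds whose inhibition of the agonist-driven luminescence signal at 20 µM reaches about 50%, limit read from the data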;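 further: cells stimulated with CCL20 at 14 nM final; plate controls were DMSO with CCL20 for no effect and DMSO without agonist for full effect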
APJ antag: blocks the human apelin receptor APJ; 330,000 tested, 0.32% active; inhibition, % at 20 µM; AID 2521; CHO-K1 APJ beta-arrestin complementation, luminescence; P35414;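 active means inhibition above about 40% at 20 µM, limit read from the data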;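 further: cells challenged with 10 nM apelin-13 agonist together with compound; plate controls were apelin-13 plus DMSO wells for no effect and DMSO wells lacking apelin-13 for full effect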
m5-HT2A agonist: activates the mouse 5-HT2A serotonin receptor | P35363 | CHO-K1 mHTR2A beta-arrestin complementation, luminescence; percent of 30 µM serotonin response | activation, % at 7.6 µM | 360,000 tested, 0.66% active | AID 624169;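 active means activation above a run cutoff, the mean activation of all tested compounds plus 3 SD, cut at about 14% in these data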;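 further: 0% = plate median of compound wells and 100% = 30 µM serotonin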
APJ antag confirm: APJ receptor antagonism confirmation; shares compounds with APJ antag; APJ beta-arrestin recruitment, luminescence, antagonist mode; inhibition, % at 20 µM; 950 tested, 66% active; AID 2766; in the data active means inhibition above about 50%
Starred values were filed as active, the others as inactive; nt = no result shown. Sampled rows, rich in hits. Any-hit rate of the full collection: about 2.1%.

SMILES	APJ agonist	CXCR6 inh	EBI2 block	CCR6 antagonist	APJ antag	m5-HT2A agonist	APJ antag confirm
COc1cccc(N2CC(C)Cn3c2nc2c3c(=O)n(CCN3CCOCC3)c(=O)n2C)c1 (stereo unspecified)	-6.3	18.2	4.4	-10.7	41.8*	-4.3	62.0*
Cc1ccc(C(=O)COC(=O)c2cnccn2)cc1[N+](=O)[O-]	-6.2	7.9	5.7	28.1	45.6*	-2.9	65.1*
CCCCCNC(=O)CCCCn1c(=O)[nH]c2cc(OCC)c(OCC)cc2c1=O	1.6	-3.2	-5.4	4.9	4.7	6.0	nt
CCOc1cc2[nH]c(=O)n(CCCCC(=O)N3CCCCCC3)c(=O)c2cc1OCC	2.6	-1.8	0.7	11.4	44.1*	3.6	1.3
Cc1ccc(NC(=O)Cn2sc3nc(C)cc(C)c3c2=O)c(Cl)c1	-0.1	7.8	7.2	12.4	-14.5	11.0	nt
COC(=O)c1ccc2c(c1)C(C)(C)C(/C=C/c1ccc(O)cc1)=[N+]2C	-1.7	73.6*	-0.3	91.5*	69.7*	-5.4	129.5*
COc1cc(/C=C/c2sc3ccccc3[n+]2CCCS(=O)(=O)[O-])ccc1O	-8.7	51.1*	13.2	54.8*	50.9*	-1.9	99.6*
O=C(COC(=O)c1cnccn1)c1ccc(Cl)c([N+](=O)[O-])c1	-14.3	54.2*	11.3	87.0*	90.6*	-0.7	140.3*
NS(=O)(=O)c1ccc(N=Nc2ccc(O)c3ncccc23)cc1	-9.9	48.3*	3.9	63.7*	48.7*	-12.5	86.7*
CCOc1ccc(N=Cc2ccc3ccccc3c2)cc1	-0.1	-6.1	-0.8	-10.3	6.5	4.2	nt
Cn1nnc(NC(=S)NC(=O)c2ccc3ccccc3c2)n1	nt	29.5	1.2	nt	nt	-5.3	nt
COc1ccc(CNC(=O)CCc2c(C)nc3cc(-c4ccccc4OC)nn3c2C)cc1	-3.6	0.6	10.3	-0.6	11.7	1.5	nt
Cc1ccc(S(=O)(=O)N2CCCCC2CCNC(=O)C(=O)NC2CC2)cc1 (stereo unspecified)	-3.5	3.2	-8.3	4.9	-47.4	0.2	nt
CCOc1ccccc1C(=O)NN1C(=O)CCC1=O	-1.6	-5.8	-13.3	21.5	7.4	-0.1	nt
N/C(=N\OC(=O)c1ccncc1)c1cccc([N+](=O)[O-])c1	6.4	-26.9	2.6	-19.4	-54.9	-1.0	nt
Cc1noc(C)c1C(=O)NNc1ccc(C(C)C)cc1	-20.0	-3.4	4.1	26.6	46.7*	-0.9	102.3*
N#CCCN(Cc1cccnc1)C(=S)NC(=O)c1ccco1	-4.2	4.0	-2.1	-3.0	0.6	9.1	nt
COCc1ccc(CN2CCc3c([nH]c4ccccc34)C2C(C)(C)C)o1 (stereo unspecified)	-2.6	-7.8	4.6	23.8	16.4	0.0	nt
O=C(NCC1CC1)c1cccs1	nt	-5.5	2.0	nt	nt	0.4	nt
COc1ccccc1CN1C(=NC(=O)CCC2CCCC2)SC2CS(=O)(=O)CC21 (stereo unspecified)	-2.5	-7.0	-4.9	7.8	47.5*	5.6	2.2
CCN(CC(=O)Nc1c(F)cccc1F)C(=O)/C=C/c1ccc(OCC#N)c(OC)c1	-4.6	-0.6	0.4	2.0	1.3	-2.5	nt
CCc1nc2c(OCc3ccccc3)cccn2c1N(C)C(=O)c1ccc(OC)cc1	nt	7.4	-6.8	nt	nt	3.3	nt
Cc1nn(CCC(=O)NNC(=S)Nc2ccc([N+](=O)[O-])cc2)c(C)c1[N+](=O)[O-]	-6.3	32.8	7.0	30.3	48.9*	-2.5	87.4*
CCOC(=O)c1cnc2c(cnn2C)c1Oc1ccc(OC)cc1	-4.5	-4.2	3.7	13.0	26.2	1.6	nt
CC(=O)Oc1ccc(/C=C2/SC(=S)N(Cc3ccccc3)C2=O)cc1	-6.6	27.9	13.8	50.2*	46.8*	2.5	71.7*
SMILES	APJ agonist	CXCR6 inh	EBI2 block	CCR6 antagonist	APJ antag	m5-HT2A agonist	APJ antag confirm
Cc1ccc(C)c(N=Nc2ccc(O)c3ncccc23)c1	-9.1	5.0	12.5	62.9*	44.9*	-4.8	74.1*
NC(=O)c1ccc(NC(=O)c2cccc(Oc3ccccc3)c2)cc1	-4.1	8.6	-4.8	17.1	9.4	7.4	nt
COc1ccc(N=C2C(=O)Nc3ccc(C)c(Br)c32)cc1	-18.6	82.2*	32.4	105.4*	89.4*	-3.9	158.6*
O=C(OC1CCCCC1=O)c1ccc(F)c(S(=O)(=O)N2CCOCC2)c1 (stereo unspecified)	-3.4	13.8	1.4	11.6	16.0	2.7	nt
O=C(CCC(=O)Nc1ccc(Br)cc1)N/N=C/c1cc([N+](=O)[O-])ccc1O	-8.6	32.1	9.8	65.5*	42.1*	2.6	46.9
Cc1ccsc1/C=N/NC(=O)CNC(=O)c1ccco1	-2.9	-5.8	-6.8	0.9	22.6	-1.0	nt
O=C(COC(=O)c1cccnc1)c1ccc(Cl)c(Cl)c1	-14.4	36.8	9.7	81.0*	84.7*	-3.0	77.8*
S=C(N/N=C/c1ccc(Cl)cc1)N1CCOCC1	-7.5	39.0	-1.2	55.1*	40.9*	-0.4	59.8*
COc1ccc(NC2(c3ccc(Cl)cc3)C(=O)c3ccccc3C2=O)cc1	-9.4	32.9	-3.3	74.0*	62.0*	-5.4	73.0*
Cc1nn(CCC(=O)NNC(=S)Nc2ccc(F)cc2)c(C)c1Br	-5.5	16.4	9.9	27.7	51.8*	1.1	108.0*
COc1cc(/C=C2\SC(=S)N(Nc3ncc(C(F)(F)F)cc3Cl)C2=O)ccc1O	-19.7	60.0*	39.5	67.7*	51.1*	-8.2	105.4*
COc1cccc(N=C2NC(=O)/C(=C/c3cc([N+](=O)[O-])ccc3O)S2)c1	-8.0	25.6	16.1	34.6	41.4*	1.6	52.0*
Cc1nc2ccccc2c(=O)n1-c1ccc(NS(=O)(=O)c2ccc(F)cc2)cc1	-1.4	6.5	-11.5	-3.8	-36.5	-1.5	nt
Cc1cc(=O)[nH]c(N=N/C(=N/Nc2ccc(O)cc2)c2ccccc2)n1	-11.4	23.4	5.1	55.6*	59.3*	3.9	89.2*
CS(=O)(=O)N(CC(=O)Nc1ccccc1C(=O)N1CCOCC1)c1cccc(F)c1	-2.6	-2.9	8.2	2.1	10.4	-0.3	nt
Cc1ccc(C(=O)O)cc1NC(=S)NC(=O)c1ccc([N+](=O)[O-])c(C)c1	-4.5	30.0	17.0	40.6	40.0*	4.4	36.7
O=[N+]([O-])c1ccc(N/N=C/c2c[nH]c3ccccc23)c(S(=O)(=O)Nc2ccc(Cl)cc2)c1	-8.1	35.4	26.5	45.8	44.1*	1.4	91.4*

High-throughput results deposited in PubChem by several laboratories.
